Results on 5 compounds are retold here after ChEMBL document CHEMBL1154765, “A series of alpha-amino acid ester prodrugs of camptothecin: in vitro hydrolysis and A549 human lung carcinoma cell cytotoxicity” (J Med Chem, 2010).

The nature of data set [1]: Stability in phosphate buffer assessed as half life of prodrug hydrolysis at 5 mg at pH 7.4 by HPLC. Format: physicochemical. The conditions noted are these: in vitro. In a few lines: (§1)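 In 100 mM sodium phosphate buffer, 5 mg prodrug per 2 mL, shaken at 37 °C, triplicate runs. Timed aliquots dried, taken up in methanol, and quantified by HPLC with fluorescence detection. Prodrug loss fit to first-order decay, Ct versus C0; half-life obtained from the rate constant.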

A short description of data set [2]: Stability in phosphate buffer assessed as half life of camptothecin formation at 5 mg at pH 6.6 by HPLC. Format: physicochemical. The following applies: in vitro. In a few lines:
(§2)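 Prodrug (5 mg) in 2 mL 100 mM sodium phosphate buffer on shaker at 37 °C, in triplicate. Aliquots taken at set times, dried, reconstituted in methanol, and analysed by HPLC with fluorescence detection. CPT appearance fit to first-order kinetics, Ct versus C∞; half-life derived from the rate constant.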

Data set [3] can be described thus: Stability in phosphate buffer assessed as half life of camptothecin formation at 5 mg at pH 7.4 by HPLC. The conditions noted are these: in vitro. Type of data set: physicochemical. In a few lines:
as §2

Another data set relates to A549. Nature of the data set: Cytotoxicity against human A549 cells after 48 hrs by MTT method. Format: functional, cell-based. The following applies: A549, 48 h. In a few lines:
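A549 cells grown in DMEM/F-12 with 10% FBS, 37 °C, 5% CO2; seeded 10,000 cells/well, attached 24 h, then exposed in triplicate to 30 dilutions for 48 h. Washed with PBS, MTT added 5 h at 37 °C in dark, crystals dissolved in SDS/DMF:water, absorbance 570 nm (reference 690 nm). Viability relative to drug-free controls; IC50 from variable-slope sigmoidal fit.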
On the technique in general: Tetrazolium assays rely on reduction of a dye to a coloured formazan, in cell work by metabolically active cells.

Data set [4] is described as follows: Stability in phosphate buffer assessed as half life of prodrug hydrolysis at 5 mg at pH 7 by HPLC. Type of data set: physicochemical. In a few lines: as §1
Data set [5] is described as follows: Stability in phosphate buffer assessed as half life of prodrug hydrolysis at 5 mg at pH 6.6 by HPLC. Type of data set: physicochemical. The conditions noted are these: in vitro. The method, boiled down: as §1
Data set [6] in a line: Stability in phosphate buffer assessed as half life of camptothecin formation at 5 mg at pH 7 by HPLC. Type of data set: physicochemical. The method, boiled down: as §2

One may read the pIC50 as the IC50 on a negative log10 scale, so that one unit is a factor of ten. A low value points to a high IC50.

pIC50: −log10 of the molar value.

In the case of `CC[C@@]1(OC(=O)CN)C(=O)OCc2c1cc1n(c2=O)Cc2cc3ccccc3nc2-1`, the t1/2 in data set [1] came out at 1.774 h; in data set [2], 11.54 h; in data set [3], 10.79 h; in data set [4], 1.802 h; in data set [5], 2.564 h; in data set [6], 11.26 h. The pIC50 in the data set with A549 is 7.91.
For the compound `CCC[C@@H](N)C(=O)O[C@]1(CC)C(=O)OCc2c1cc1n(c2=O)Cc2cc3ccccc3nc2-1`, the t1/2 in data set [1] was found to be 2.926 h; in data set [2], 38.26 h; in data set [3], 32.31 h; in data set [4], 4.119 h; in data set [5], 4.652 h; in data set [6] it was 36.7 h. In the data set on A549, the pIC50 was 8.28.
In the case of `CC[C@@H](N)C(=O)O[C@]1(CC)C(=O)OCc2c1cc1n(c2=O)Cc2cc3ccccc3nc2-1`, the t1/2 in data set [1] came out at 2.934 h; in data set [2], 28.25 h; in data set [3], 25.34 h; in data set [4] it was 3.197 h; in data set [5], 4.68 h; in data set [6] it was 26.27 h. Besides, in the data set on A549, the pIC50 is 8.39.
Consider `CC[C@@]1(OC(=O)[C@@H](C)N)C(=O)OCc2c1cc1n(c2=O)Cc2cc3ccccc3nc2-1`, for which the t1/2 is 2.496 h in data set [1]; 21.31 h in data set [2]; 15.47 h in data set [3]; 2.828 h in data set [4]; 4.336 h in data set [5]; 16.3 h in data set [6]. In the data set with A549, the pIC50 is 6.92.
The compound `CC[C@@]1(O)C(=O)OCc2c1cc1n(c2=O)Cc2cc3ccccc3nc2-1` [CAMPTOTHECIN] gave a negative-log IC50 (pIC50) in the data set with A549 of 8.27.
